Reference: ChEMBL document CHEMBL1142488, “Synthesis of N-substituted 5-[2-(N-alkylamino)ethyl]dibenzo[c,h][1,6]naphthyridines as novel topoisomerase I-targeting antitumor agents” (Bioorg Med Chem, 2008)

Columns and labels:
MDA-MB-435 (human) [1] = test: Antitumor activity against human MDA-MB-435 cells xenografted in NCR/NU NU mouse assessed as tumor volume measured on day 28 initially dosed at 5 mg/kg, ip qd x 5/week for 1 week and was gradually increased to 7 mg/kg x 5/week schedule
MDA-MB-435 (human) [2] = test: Antitumor activity against human MDA-MB-435 cells xenografted in NCR/NU NU mouse assessed as tumor volume measured on day 42 initially dosed at 5 mg/kg, ip qd x 5/week for 1 week and was gradually increased to 7 mg/kg x 5/week schedule
MDA-MB-435 (human) [3] = test: Antitumor activity against human MDA-MB-435 cells xenografted in NCR/NU NU mouse assessed as tumor volume measured on day 35 initially dosed at 5 mg/kg, ip qd x 5/week for 1 week and was gradually increased to 7 mg/kg x 5/week schedule
[4] = Cytotoxicity against human RPMI8402 cells after MTT assay; type: functional, cell-based; conditions: RPMI 8402
Procedure, shortened: (§1)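 Suspension cultures at 37 °C, 5% CO2, in RPMI with 10% heat-inactivated FBS, 2 mM L-glutamine, penicillin and streptomycin. Continuous 4-day exposure to a range of drug concentrations, then MTT read-out to give IC50. Drug-free control included. At least two runs, six replicate wells each.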

[5] = Cytotoxicity against multidrug resistant human KBH5.0 cells overexpressing BCRP after MTT assay; type: functional, cell-based; conditions: KBH5.0 cell
Procedure, shortened: (§2)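 IC50 after continuous 4-day exposure to varying drug concentrations, with MTT read at the end of day 4. A drug-free control was included. At least two runs, each in six replicate wells.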

MDA-MB-435 (human) [6] = test: Antitumor activity against human MDA-MB-435 cells xenografted in NCR/NU NU mouse assessed as tumor volume measured on day 14 initially dosed at 5 mg/kg, ip qd x 5/week for 1 week and was gradually increased to 7 mg/kg x 5/week schedule
[7] = Cytotoxicity against camptothecin-resistant and TOP1 deficient mouse P388/CPT45 cells after MTT assay; type: functional, cell-based; conditions: P388CPT45
Procedure, shortened: as §1

MDA-MB-435 (human) [8] = test: Antitumor activity against human MDA-MB-435 cells xenografted in NCR/NU NU mouse assessed as tumor volume measured on day 7 initially dosed at 5 mg/kg, ip qd x 5/week for 1 week and was gradually increased to 7 mg/kg x 5/week schedule
[9] = biological target: T1, DNA topoisomerase 1 (Homo sapiens) (UniProt P11387); test: Inhibition of human topoisomerase 1 mediated DNA cleavage assessed as effective drug concentration causing 10% YepG plasmid cleavage relative to camptothecin; conditions: in the assay text read “relative to topotecan” for “relative to camptothecin”
T1 sequence (whole entry): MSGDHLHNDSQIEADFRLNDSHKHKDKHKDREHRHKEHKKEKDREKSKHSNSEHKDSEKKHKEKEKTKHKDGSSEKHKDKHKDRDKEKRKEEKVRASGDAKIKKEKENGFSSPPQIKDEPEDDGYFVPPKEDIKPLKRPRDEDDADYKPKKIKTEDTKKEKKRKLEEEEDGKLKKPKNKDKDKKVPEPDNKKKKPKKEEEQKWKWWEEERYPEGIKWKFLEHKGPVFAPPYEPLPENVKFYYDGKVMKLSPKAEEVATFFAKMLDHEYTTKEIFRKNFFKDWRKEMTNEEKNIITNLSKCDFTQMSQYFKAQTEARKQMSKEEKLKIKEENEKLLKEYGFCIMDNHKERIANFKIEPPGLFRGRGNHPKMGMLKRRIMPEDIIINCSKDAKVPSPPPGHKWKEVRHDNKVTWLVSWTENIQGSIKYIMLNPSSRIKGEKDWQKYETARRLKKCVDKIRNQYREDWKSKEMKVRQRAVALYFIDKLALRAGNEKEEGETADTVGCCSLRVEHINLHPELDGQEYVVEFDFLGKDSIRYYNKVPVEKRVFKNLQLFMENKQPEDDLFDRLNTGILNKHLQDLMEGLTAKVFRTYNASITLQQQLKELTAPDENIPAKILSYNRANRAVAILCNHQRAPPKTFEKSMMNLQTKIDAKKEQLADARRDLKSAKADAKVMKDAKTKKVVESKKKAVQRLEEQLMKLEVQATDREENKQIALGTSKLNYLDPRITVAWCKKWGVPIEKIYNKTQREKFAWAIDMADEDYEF
Procedure, shortened: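 Stopped with SDS and proteinase K, 1 h at 37 °C. Alkali-denatured with NaOH/EDTA/sucrose/bromophenol blue, then run on neutral agarose gel.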

[10] = Cytotoxicity against multidrug resistant human KBV-1 cells overexpressing MDR1 after MTT assay; type: functional, cell-based; conditions: KB-V1
Procedure, shortened: as §2

MDA-MB-435 (human) [11] = test: Antitumor activity against human MDA-MB-435 cells xenografted in NCR/NU NU mouse assessed as tumor volume measured on day 49 initially dosed at 5 mg/kg, ip qd x 5/week for 1 week and was gradually increased to 7 mg/kg x 5/week schedule
MDA-MB-435 (human) [12] = test: Antitumor activity against human MDA-MB-435 cells xenografted in NCR/NU NU mouse assessed as tumor volume measured on day 21 initially dosed at 5 mg/kg, ip qd x 5/week for 1 week and was gradually increased to 7 mg/kg x 5/week schedule
[13] = Cytotoxicity against camptothecin-resistant human CPT-K5 cells after MTT assay; type: functional, cell-based
Procedure, shortened: as §1

P388 = test: Cytotoxicity against mouse P388 cells after MTT assay; type: functional, cell-based
Procedure, shortened: as §1

MDA-MB-435 (human) [14] = test: Antitumor activity against human MDA-MB-435 cells xenografted in NCR/NU NU mouse assessed as tumor volume measured on day 28 initially dosed at 5 mg/kg, ip qd x 5/week for 1 week and dose schedule adjusted to achieve total dose of 301 mg/kg
MDA-MB-435 (human) [15] = test: Antitumor activity against human MDA-MB-435 cells xenografted in NCR/NU NU mouse assessed as tumor volume measured on day 35 initially dosed at 5 mg/kg, ip qd x 5/week for 1 week and dose schedule adjusted to achieve total dose of 301 mg/kg
MDA-MB-435 (human) [16] = test: Antitumor activity against human MDA-MB-435 cells xenografted in NCR/NU NU mouse assessed as tumor volume measured on day 14 initially dosed at 5 mg/kg, ip qd x 5/week for 1 week and dose schedule adjusted to achieve total dose of 301 mg/kg
[17] = Cytotoxicity against human KB3-1 cells after MTT assay; type: functional, cell-based; conditions: KB 3-1
Procedure, shortened: as §2

MDA-MB-435 (human) [18] = test: Antitumor activity against human MDA-MB-435 cells xenografted in NCR/NU NU mouse assessed as tumor volume measured on day 42 initially dosed at 5 mg/kg, ip qd x 5/week for 1 week and dose schedule adjusted to achieve total dose of 301 mg/kg
MDA-MB-435 (human) [19] = test: Antitumor activity against human MDA-MB-435 cells xenografted in NCR/NU NU mouse assessed as tumor volume measured on day 7 initially dosed at 5 mg/kg, ip qd x 5/week for 1 week and dose schedule adjusted to achieve total dose of 301 mg/kg
MDA-MB-435 (human) [20] = test: Antitumor activity against human MDA-MB-435 cells xenografted in NCR/NU NU mouse assessed as tumor volume measured on day 21 initially dosed at 5 mg/kg, ip qd x 5/week for 1 week and dose schedule adjusted to achieve total dose of 301 mg/kg
MDA-MB-435 (human) [21] = test: Antitumor activity against human MDA-MB-435 cells xenografted in NCR/NU NU mouse assessed as tumor volume measured on day 49 initially dosed at 5 mg/kg, ip qd x 5/week for 1 week and dose schedule adjusted to achieve total dose of 301 mg/kg
[22] = tested on: MDA-MB-435 (Homo sapiens); test: Antitumor activity against human MDA-MB-435 cells xenografted in NCR/NU NU mouse assessed as tumor volume measured on day 49 initially dosed at 1.5 mg/kg, ip qd x 3/5 days schedule; conditions: route intraperitoneal
[23] = tested on: MDA-MB-435 (Homo sapiens); test: Antitumor activity against human MDA-MB-435 cells xenografted in NCR/NU NU mouse assessed as tumor volume measured on day 35 initially dosed at 1.5 mg/kg, ip qd x 3/5 days schedule; conditions: route intraperitoneal
[24] = tested on: MDA-MB-435 (Homo sapiens); test: Antitumor activity against human MDA-MB-435 cells xenografted in NCR/NU NU mouse assessed as tumor volume measured on day 14 initially dosed at 1.5 mg/kg, ip qd x 3/5 days schedule; conditions: route intraperitoneal
[25] = tested on: MDA-MB-435 (Homo sapiens); test: Antitumor activity against human MDA-MB-435 cells xenografted in NCR/NU NU mouse assessed as tumor volume measured on day 28 initially dosed at 1.5 mg/kg, ip qd x 3/5 days schedule; conditions: route intraperitoneal
MDA-MB-435 (human) [26] = test: Antitumor activity against human MDA-MB-435 cells xenografted in NCR/NU NU mouse assessed as tumor volume measured on day 7 initially dosed at 1.5 mg/kg, ip qd x 3/5 days schedule; conditions: route intraperitoneal
[27] = tested on: MDA-MB-435 (Homo sapiens); test: Antitumor activity against human MDA-MB-435 cells xenografted in NCR/NU NU mouse assessed as tumor volume measured on day 21 initially dosed at 1.5 mg/kg, ip qd x 3/5 days schedule; conditions: route intraperitoneal
[28] = tested on: MDA-MB-435 (Homo sapiens); test: Antitumor activity against human MDA-MB-435 cells xenografted in NCR/NU NU mouse assessed as tumor volume measured on day 42 initially dosed at 1.5 mg/kg, ip qd x 3/5 days schedule; conditions: route intraperitoneal

Activity [9]	SMILES	IC50 [4] [nM]	IC50 [5] [nM]	IC50 [7] [nM]	IC50 [10] [nM]	IC50 [13] [µM]	IC50 (P388) [nM]	IC50 [17] [nM]	also measured
0.1	C#CCN(C)CCn1c(=O)c2cc(OC)c(OC)cc2c2cnc3cc4c(cc3c21)OCO4	8	34	400	70	4.5	20	–	Activity (MDA-MB-435 (human) [1]): 284 mm3; Activity (MDA-MB-435 (human) [2]): 358 mm3; Activity (MDA-MB-435 (human) [3]): 317 mm3; Activity (MDA-MB-435 (human) [6]): 167 mm3; Activity (MDA-MB-435 (human) [8]): 144 mm3; Activity (MDA-MB-435 (human) [11]): 433 mm3; Activity (MDA-MB-435 (human) [12]): 218 mm3
0.3	COc1cc2c(=O)n(CCN(C)CC(N)=O)c3c4cc5c(cc4ncc3c2cc1OC)OCO5	3	320	390	–	3.5	9	10	Activity (MDA-MB-435 (human) [14]): 319 mm3; Activity (MDA-MB-435 (human) [15]): 344 mm3; Activity (MDA-MB-435 (human) [16]): 178 mm3; Activity (MDA-MB-435 (human) [18]): 434 mm3; Activity (MDA-MB-435 (human) [19]): 147 mm3; Activity (MDA-MB-435 (human) [20]): 230 mm3; Activity (MDA-MB-435 (human) [21]): 527 mm3
0.3	COc1cc2c(=O)n(CCN(C)C)c3c4cc5c(cc4ncc3c2cc1OC)OCO5	2	6	230	5	0.9	–	5	Activity [22]: 242 mm3; Activity [23]: 175 mm³; Activity [24]: 123 mm³; Activity [25]: 158 mm³; Activity (MDA-MB-435 (human) [26]): 120 mm3; Activity [27]: 145 mm³; Activity [28]: 189 mm³
